DENV2 CPE: inhibitors of DENV2 cytopathic effect, primary screen, cell-based, plate reader, single concentration; CPE inhibition, % at 9.99 µM; AID 651640, 2012; DENV2-infected cells, cytopathic effect rescue; hit rate 1.7% among 350,000; in the data active = CPE inhibition above about 20%, passing the limit was not always enough; tested in BHK-21 cells
SIRT5 block: SIRT5 desuccinylase inhibitors, primary screen, biochemical, fluorescence imaging, single point, set 5 | NAD-dependent protein deacylase sirtuin-5, mitochondrial (Homo sapiens), Q9NXA8 | Purified SirT5, succinyl-peptide AMC, trypsin-coupled fluorescence | inhibition, % at 15 µM | hit rate 1.1% among 330,000; in the data active = inhibition above about 15%
Target sequence (Q9NXA8 whole entry, looked up): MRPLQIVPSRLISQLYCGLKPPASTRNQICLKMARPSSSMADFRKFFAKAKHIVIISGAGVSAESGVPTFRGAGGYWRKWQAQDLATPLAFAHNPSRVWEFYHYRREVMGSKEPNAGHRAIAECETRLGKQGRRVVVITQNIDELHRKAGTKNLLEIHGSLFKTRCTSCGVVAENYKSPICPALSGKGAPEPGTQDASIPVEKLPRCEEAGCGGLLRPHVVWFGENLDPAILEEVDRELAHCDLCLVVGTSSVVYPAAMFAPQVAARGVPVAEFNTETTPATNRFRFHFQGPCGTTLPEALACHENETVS
PGC1a acetyl inh: inhibitors of PGC1a acetylation signal, primary screen, cell-based, U2OS, AlphaScreen, inhibitor mode. AlphaScreen anti-acetyl-lysine; with virally co-expressed GCN5 acetyltransferase. inhibition, % at 15.6 µM. hit rate 0.17% among 350,000. AID 651687, 2012;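 active = every replicate shows inhibition of at least 40%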
S100A4 inh HTS: inhibitors of S100A4-myosin IIA peptide binding, primary screen, biochemical, fluorescence polarization, TAMRA-MyoIIA peptide; Protein S100-A4 (Homo sapiens), P26447; inhibition, % at 10.7 µM; hit rate 0.14% among 360,000; AID 652163, 2013;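 active = mean inhibition of at least 70% across replicates, with every replicate also reaching that level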
Target sequence (P26447 whole entry, looked up): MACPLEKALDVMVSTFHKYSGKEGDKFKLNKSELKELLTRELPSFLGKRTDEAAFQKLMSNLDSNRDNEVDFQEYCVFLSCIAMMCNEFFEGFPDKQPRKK
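Material: human S100A4 monomer with TAMRA-labelled myosin IIA peptide; buffer or medium: HEPES pH 7.2 with CaCl2, KCl, NaCl, DTT, Triton; compound dosing: one concentration per compound; schedule: 5 min incubation before reading; benchmarks: neutral control DMSO, positive control TFP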
Statin myotox sup: suppressors of statin myotoxicity in C2C12 myotubes, primary screen, cell-based, single point, plate reader | AID 602340, 2012 | C2C12 myotubes + simvastatin, ATP luminescence, 48 h; scaled: DMSO 0, geranylgeraniol control 100 | rescue of ATP level, % at 7.49 µM | hit rate 0.78% among 330,000;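 active = mean ATP rescue above about 67%, or every replicate alone reaching that limit, limit read from the data, passing the limit was not always enough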;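 note: myotubes were challenged with 10 µM simvastatin during compound exposure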
Numbers stand for hits. The list is not random: actives were taken first. Their share in the collection is about 2.9%.

Results for CCOC(=O)CN1C(=O)S/C(=C\c2ccc(-c3ccc(C(=O)O)c(Cl)c3)o2)C1=O ?
DENV2 CPE: inactive; SIRT5 block: inactive; PGC1a acetyl inh: inactive; S100A4 inh HTS: inactive; Statin myotox sup: inactive

How did O=C(NCC(F)(F)F)[C@H]1[C@H](CO)[C@H]2Cn3c(cccc3=O)[C@H]2N1C(=O)C1CC1 do in these assays?
DENV2 CPE: inactive; SIRT5 block: inactive; S100A4 inh HTS: inactive; Statin myotox sup: inactive

What do the screens show for `C[C@@H]1CN([C@H](C)CO)C(=O)c2cc(NC(=O)c3ccccc3)ccc2O[C@@H](C)CCCCO[C@H]1CN(C)C(=O)c1ccccc1`?
DENV2 CPE: inactive; SIRT5 block: inactive; PGC1a acetyl inh: inactive; S100A4 inh HTS: inactive

What do the screens show for `COC(=O)c1c(-c2ccc(N(C)C)cc2)sc2ccc(OC)cc12`?
SIRT5 block: inactive; PGC1a acetyl inh: inactive; S100A4 inh HTS: inactive; Statin myotox sup: inactive

How did CCC(=O)Nc1ccc2c(c1)C(=O)N(C)C[C@@H](OC)[C@@H](C)CN(C(=O)CN1CCOCC1)[C@@H](C)CO2 do in these assays?
PGC1a acetyl inh: inactive; Statin myotox sup: inactive

What do the screens show for `CC(C)C#Cc1cnc2c(c1)C(=O)N([C@@H](C)CO)C[C@@H](C)[C@H](CN(C)Cc1ccccn1)O2`?
DENV2 CPE: inactive; SIRT5 block: 21; S100A4 inh HTS: inactive

What do the screens show for `Cc1ccc(NC(=S)NCc2ccc3[nH]c4c(c3c2)CCCC4)cc1`?
DENV2 CPE: inactive; SIRT5 block: inactive; S100A4 inh HTS: inactive; Statin myotox sup: inactive

Results for Nc1nc(-c2cccnc2)nn1C(=O)CCc1ccccc1 ?
PGC1a acetyl inh: inactive; Statin myotox sup: inactive

How did CNC[C@H]1Oc2c(NC(=O)Nc3ccc(C(F)(F)F)cc3)cccc2C(=O)N([C@H](C)CO)C[C@H]1C do in these assays?
DENV2 CPE: inactive; SIRT5 block: inactive; PGC1a acetyl inh: inactive; S100A4 inh HTS: inactive; Statin myotox sup: inactive

How did CC1CCC(NC(=O)CN2C(=O)NC3(CCCCCC3)C2=O)CC1 (stereo unspecified) do in these assays?
DENV2 CPE: inactive; SIRT5 block: 16.4; PGC1a acetyl inh: inactive; S100A4 inh HTS: inactive; Statin myotox sup: inactive

Results for Cc1ccc(NC(=O)Cn2cccc2C2=NC(c3ccccc3)CO2)cc1C (stereo unspecified) ?
DENV2 CPE: 103; SIRT5 block: inactive; PGC1a acetyl inh: inactive; S100A4 inh HTS: inactive

How did Cc1ccc(S(=O)(=O)Nc2ccc3c(c2)C(=O)N([C@@H](C)CO)C[C@H](C)[C@H](CN(C)S(=O)(=O)c2ccccc2)OCCCC[C@@H](C)O3)cc1 do in these assays?
DENV2 CPE: inactive; SIRT5 block: 24; PGC1a acetyl inh: inactive; S100A4 inh HTS: inactive

Results for Cn1cccc1C(=O)OCC(=O)NC(=O)c1ccc(Cl)cc1 ?
DENV2 CPE: 26; SIRT5 block: inactive; PGC1a acetyl inh: inactive; S100A4 inh HTS: inactive; Statin myotox sup: inactive

Results for O=C(O)Cc1ccc(NC(=O)c2ccc(NC(=O)C3CC3)cc2)cc1 ?
DENV2 CPE: 81.9; SIRT5 block: inactive; PGC1a acetyl inh: inactive; S100A4 inh HTS: inactive

Results for COc1ccccc1CNC(=O)C[C@@H]1C[C@H]2c3cc(NC(=O)Nc4ccc(C(F)(F)F)cc4)ccc3O[C@H]2[C@@H](CO)O1 ?
DENV2 CPE: 36; SIRT5 block: inactive; PGC1a acetyl inh: inactive; S100A4 inh HTS: inactive; Statin myotox sup: inactive

What do the screens show for `CCC[C@@H](CN1CCC[C@H]1CN1C(N)=NC[C@H]1CC(C)C)N1C[C@@H](Cc2ccccc2)N(CCc2ccc(Cl)c(Cl)c2)C1=N`?
DENV2 CPE: 55.2; SIRT5 block: inactive; S100A4 inh HTS: inactive; Statin myotox sup: inactive

How did COc1ccc(S(=O)(=O)Nc2ccc3c(c2)C(=O)N([C@@H](C)CO)C[C@@H](C)[C@@H](CN(C)Cc2ccc(C(=O)O)cc2)OCCCC[C@@H](C)O3)cc1 do in these assays?
DENV2 CPE: inactive; SIRT5 block: inactive; PGC1a acetyl inh: inactive; S100A4 inh HTS: inactive

Bioassay records as filed in PubChem.
